# Screening results: PubChem, several laboratories
# This is a sample that favours compounds with a hit; in the whole collection about 2.1% have one here.
# VIM-2 inh = inhibitors of Pseudomonas aeruginosa VIM-2 metallo-beta-lactamase. purified VIM-2, nitrocefin hydrolysis, epi-absorbance fluorescence. inhibition, % at 5.6 µM. 0.89% of 290,000 active. AID 1527;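 active = inhibition above the mean of all tested compounds plus 3 SD, cutoff set per screening run, cut at about 7.5% in these data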;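 also: red hydrolysis product quenches plate fluorescence so inhibitors raise well fluorescence; 0% = enzyme with DMSO and 100% = DMSO without enzyme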
# UBC9 SUMO inh = blocks human SUMOylation mediated by UBC9; P63279; HTRF SUMOylation assay, SAE1/SAE2 + UBC9, in vitro; inhibition, % at 35 µM; 0.36% of 290,000 active; AID 2006; in the data active = inhibition above about 50%, passing the limit was not always enough
# Target sequence (P63279 whole entry, looked up): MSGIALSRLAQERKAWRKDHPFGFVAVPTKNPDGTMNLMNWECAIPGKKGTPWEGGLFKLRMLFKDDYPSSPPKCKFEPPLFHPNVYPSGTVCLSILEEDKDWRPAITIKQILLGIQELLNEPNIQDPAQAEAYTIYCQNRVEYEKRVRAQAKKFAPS
# DNA FID counter-1 = displaces DNA intercalator in HCV helicase counter-screen | DNA fluorescent intercalator displacement, fluorescence | inhibition, % at 7.9 µM | 0.17% of 290,000 active | AID 1845;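 also: 0% = vehicle and 100% = reference compound; higher means more ethidium bromide displaced from hairpin DNA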
# IMP-1 inh = inhibitors of Pseudomonas aeruginosa IMP-1 metallo-beta-lactamase | purified IMP-1, nitrocefin hydrolysis, epi-absorbance fluorescence | 0.45% of 290,000 active | inhibition, % at 5.6 µM | AID 1556;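 active = inhibition above the mean plus 3 SD of all compounds in the same screening run, cut at about 4.5% in these data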;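 also: 0% = IMP-1 with DMSO and 100% = DMSO wells lacking enzyme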
#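 System: purified IMP-1 / Input: IMP-1 dispensed at 0.2 nM / Medium: 50 mM HEPES pH 7.1, 50 µM ZnSO4, 0.05% Brij 35 / Timing: 15 min enzyme–compound preincubation, then 25 min nitrocefin reaction, 25 °C / Technique: plate fluorescence quenching by hydrolysis product, ex 480/em 530 nm / Repeats: singlicate testing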
# NS3 helicase inh = HCV NS3 helicase inhibition. NS3 helicase DNA unwinding, Cy5 molecular beacon fluorescence. 0.56% of 290,000 active. AID 1800. inhibition, % at 10.9 µM;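 active = inhibition above the mean of all tested compounds plus 3 SD, set per campaign, cut at about 35% in these data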;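 also: 0% = DMSO wells and 100% = thioflavine S control wells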
#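 Test system: hepatitis C virus NS3 helicase domain fragment enzyme. Also added: annealed dual-labelled DNA beacon duplex, ATP-started. Timing: 60 min unwinding reaction at 25 °C after ATP addition. Technique: Cy5 fluorescence. Measure: % inhibition of unwinding.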
# NS3 hel confirm = confirmation of Hepatitis C virus NS3 helicase inhibitors | shares compounds with NS3 helicase inh | NS3 helicase DNA unwinding, Cy5 molecular beacon fluorescence | inhibition, % at 10.9 µM | 31% of 1,600 active | AID 1943;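 active = inhibition above the mean of all tested compounds plus 3 SD, cutoff set per campaign, cut at about 36% in these data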
# DNA FID counter-2 = counter-screen for HCV NS3 helicase inhibitors: DNA intercalator displacement. DNA fluorescent intercalator displacement, fluorescence. 4% of 1,600 active. inhibition, % at 7.9 µM. shares compounds with NS3 helicase inh;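 also: 0% = vehicle and 100% = reference compound; higher means more displacement of ethidium bromide from the DNA hairpin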
# DNA FID DR = counter-screen for HCV NS3 helicase inhibitors: DNA intercalator displacement dose response; shares compounds with NS3 helicase inh; fluorescent intercalator displacement from DNA, fluorescence; IC50, µM; 120 tested, under 10 active; AID 2172; call rule not given here
# * hit, by the source's call; . = not tested or not shown. Rule as the data show it, unless noted: active = inhibition above about 37%; inactive = the rest.
SMILES,VIM-2 inh,UBC9 SUMO inh,DNA FID counter-1,IMP-1 inh,NS3 helicase inh,NS3 hel confirm,DNA FID counter-2,others
COc1cccc(/C=C2/C(=O)NN(c3ccc(F)cc3)C2=O)c1,-0.7,-8.7,-16.8,-5.4,48.0*,15.8,13.6,
Cc1ccc(-n2ncc(C#N)c2/N=C/N2CCCCCC2)cc1,-2.6,-4.1,-8.5,-1.6,101.4*,0.7,-37.5,
Cc1ccc2nc3c(cc2c1)c(NC(=O)C(C)(C)C)nn3CC(C)C,0.9,2.5,-24.3,-1.0,-21.9,.,.,
OC(COCCOc1ccc(Br)cc1)CN1CCN(Cc2ccccc2)CC1 (stereo not given),-1.8,15.8,18.7,-0.8,-33.1,.,.,
CC(CCc1ccccc1)NC(=O)C1CCN(S(=O)(=O)c2ccc(F)cc2)CC1 (stereo not given),-1.6,-9.1,-58.3,-1.2,1.1,.,.,
Cc1ccc2oc(=O)c3cc(C(=O)NCCCN4CCc5ccccc5C4)sc3c2c1,2.4,5.7,1.5,0.1,-55.4,.,.,
O=c1cc(-c2ccc([N+](=O)[O-])cc2)nc2cc(-c3ccc(Cl)cc3)[nH]n12,-3.0,21.4,-4.1,-2.6,48.1*,30.1,-1.1,
COC(=O)C1=C(O)/C(=C\c2ccc(CNS(=O)(=O)c3ccc(Cl)cc3)o2)N=C1C,1.3,26.1,-12.1,0.5,40.1*,13.8,-9.5,
C=CCn1c(SCCC)nc2sc3c(c2c1=O)CCc1ccccc1-3,-0.6,-0.2,-12.9,-1.2,60.2*,-7.8,-0.2,
O=C1/C(=C\c2ccco2)SC(=S)N1C1CCCCC1,-1.9,23.1,-9.5,-0.9,38.9*,50.8*,18.3,
COc1cc(/C=C2\C(=O)NN(c3ccccc3)C2=O)ccc1OCC(N)=O,-1.7,-5.6,-34.0,-1.5,14.6,.,.,
CCn1c(CNC(=O)c2cccc(C)c2)nnc1SCC(=O)NC1CCCCC1C (stereo not given),-2.9,11.9,-29.9,-1.6,64.5*,-5.0,-26.6,
COc1cc2cc3c(N)c(C(=O)NCc4ccco4)sc3nc2cc1OC,-1.6,34.0,-3.8,-2.4,8.8,.,.,
COc1cc(/C=N/n2cnnc2)ccc1OC(=O)c1ccco1,-2.5,12.6,-6.6,-2.6,-1.8,.,.,
O=C(O)c1c(C(=O)N2N=C3/C(=C/c4ccccc4)CCCC3C2c2ccccc2)cccc1[N+](=O)[O-] (stereo not given),3.1,16.4,-33.0,2.2,48.9*,69.3*,-5.8,
COc1ccccc1NC(=O)c1sc2nc(-c3ccco3)ccc2c1N,-3.6,54.3*,-11.6,-3.3,48.7*,1.4,16.7,
COCCn1c(-c2ccc(OC)cc2)cnc1SCC(=O)Nc1cccc2ccccc12,-1.7,18.9,-24.4,-4.0,47.2*,-15.8,-41.0,
O=C(C1=NNC2C(=O)N(c3ccccc3)C(=O)C12)c1nc(Cl)ccc1Cl (stereo not given),-2.6,-2.5,0.9,-3.4,5.5,.,.,
Cn1cnnc1SCC(=O)Nc1ccc(OC(F)F)cc1,-1.2,7.6,3.8,-2.8,-3.8,.,.,
c1ccc(Sc2ncccn2)nc1,-4.7,9.8,0.6,-3.2,4.8,.,.,
CCC(=O)Nc1nnc(/C=C/c2ccc(OC)cc2)s1,-2.3,30.9,0.7,-2.8,-6.0,.,.,
C/C(=N\Nc1nc(Cl)c(Cl)cc1Cl)c1ccc(S(=O)(=O)NCc2ccco2)cc1,-5.2,4.8,-4.2,-5.4,3.3,.,.,
Cc1ccc(NC(=O)N(CCCN2CCOCC2)Cc2cc3cc4c(cc3[nH]c2=O)OCO4)cc1,0.4,22.3,1.7,-4.5,-9.9,.,.,
O=C(NCC(=O)N1CCCCCC1)c1ccc(Br)cc1,-0.4,-2.5,-10.1,-3.7,1.3,.,.,
Cc1nn(CC(=O)Nc2ccc(Cl)cc2Cl)c(=O)c2ccccc12,-1.8,8.8,-11.0,-1.5,5.3,.,.,
SMILES,VIM-2 inh,UBC9 SUMO inh,DNA FID counter-1,IMP-1 inh,NS3 helicase inh,NS3 hel confirm,DNA FID counter-2,others
Cc1ccc(-c2nc(CNC(=O)c3ccco3)cs2)cc1,-0.9,13.9,-43.8,-2.6,40.7*,-17.9,-10.5,
COc1ccc(-c2cnc(SCC(=O)Nc3nc(C(C)(C)C)cs3)n2Cc2ccco2)cc1,-3.0,7.8,-34.5,-2.8,52.2*,-5.6,-26.8,
COc1cc2cc3c(N)c(C(=O)Nc4sc(C)c(C)c4C#N)sc3nc2cc1OC,-1.2,36.5,-3.3,2.3,36.9*,49.9*,-14.0,DNA FID DR=>79.4
Cn1c(CCN2CCN(c3ccccn3)CC2)nc2cc(NS(=O)(=O)c3ccc(Cl)cc3)ccc21,-4.9,-6.9,8.0,-1.8,-38.8,.,.,
O=C(/C=C/c1ccc(-c2ccccc2)o1)c1ccccc1,-2.2,25.8,-26.7,0.6,46.9*,-18.7,0.9,
Cc1cc(C)c[n+](-c2[nH]c(=O)sc2/C=N/N=C(\[O-])c2cccnc2)c1,-0.6,-1.4,-2.3,1.7,36.2*,-11.0,2.2,
CCCCN1C(=O)C(=O)N(CC(=O)Nc2cc(OCC)c(N3CCOCC3)cc2OCC)C1=O,-1.4,-9.0,-21.5,-1.4,2.0,.,.,
CC(=O)C1=C(C)NC(SCc2cccc3ccccc23)=C(C#N)C1c1ccco1 (stereo not given),-1.4,15.4,-11.8,-0.3,37.6*,-3.8,-2.5,
O=C(NCC(=O)N(c1ccc(F)cc1)C(C(=O)NC1CCCCC1)c1ccncc1)c1ccco1 (stereo not given),-1.4,1.3,-34.8,-3.7,-3.7,.,.,
COc1cc(/C=C2\SC(=O)N(CC(=O)Nc3ccc(C)cc3)C2=O)cc(Cl)c1OCC(=O)O,-1.0,48.9,13.0,-3.0,42.5*,61.5*,18.8,
CNc1ccc(Br)cc(C(=O)/C=C/c2cccc(Cl)c2Cl)c1=O,-1.6,33.6,-12.2,5.9*,36.5*,68.5*,24.0,DNA FID DR=>79.4
Cc1cc(C)c2c(n1)nn1c(NCCOCCO)cc(C)nc21,5.7,34.6,-3.6,-0.3,0.5,.,.,
COc1ccccc1NC(=O)CCS(=O)(=O)c1ccc2c(c1)NC(=O)C(C)S2 (stereo not given),-2.6,10.6,-34.5,-3.3,45.5*,-14.0,-16.9,
COc1cc(/C=N/NC(=O)c2nonc2N)cc(OC)c1OC,-1.3,22.3,-5.6,-2.5,39.4*,-1.7,7.3,
Cc1ccc(-c2csc(N/N=C/c3ccco3)n2)cc1,-0.3,2.5,-7.5,-5.0,46.4*,-11.4,13.3,
COC(=O)c1ccc(N2NC(=O)/C(=C/c3ccc(OC)c(OC)c3)C2=O)cc1,-2.8,-3.2,-15.3,-1.3,39.8*,-16.3,-7.1,
Cc1cc(C)c2cc(C)c(SCC(=O)NCc3ccco3)nc2c1,-5.0,10.7,-25.8,-2.5,3.5,.,.,
O=C(/C=C/c1ccco1)Nc1nc(-c2ccccc2)cs1,-1.0,17.7,-10.0,-1.8,19.4,.,.,
